# Measurements taken from ChEMBL document CHEMBL5046307 (ACS Med Chem Lett, 2022).
# Key:
# [1] = Inhibition of human electron transport chain complex 1 in human NCI-H1299 cells assessed as reduction in cellular ATP level measured after 24 hrs by CellTiter-Glo assay; assay type: cell-based
# Outline: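 ATP-dependent luciferase luminescence read in H1299 cells, first without (M1) and then after adding the complex II substrate succinate (M2), to separate complex I block from downstream respiratory-chain inhibition or uncoupling.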
# [2] = Lipophilicity, logD of compound; settings: octanol/water
# [3] = Blood clearance in male Wistar rat at 0.3 to 5 mg/kg, iv and po by LC-MS/MS analysis; assay type: ADME, organism-based; settings: dose 0.3-5 mg/kg
# [4] = Metabolic stability in rat hepatocyte assessed as maximum bioavailability measured up to 90 mins by LC-MS/MS analysis; assay type: ADME; settings: for Fh at 1.5 h: rat hepatocytes, read-out: Fmax
# [5] = Inhibition of human electron transport chain complex 1 in dog MDCK cells assessed as reduction in cellular ATP measured after 24 hrs by CellTiter-Glo assay; assay type: cell-based
# [6] = Inhibition of human electron transport chain complex 1 in rat C6 cells assessed as reduction in cellular ATP measured after 24 hrs by CellTiter-Glo assay; assay type: cell-based; settings: C6, 24 h
# [7] = Inhibition of human electron transport chain complex 1 in human HCT-116 cells assessed as reduction in cellular ATP measured after 24 hrs by CellTiter-Glo assay; assay type: cell-based; settings: HCT-116, 24 h
# [8] = Inhibition of human electron transport chain complex 1 in dog A-72 cells assessed as reduction in cellular ATP measured after 24 hrs by CellTiter-Glo assay; assay type: cell-based; settings: A-72, 24 h
# [9] = Inhibition of human electron transport chain complex 1 in mouse 4T1 cells assessed as reduction in cellular ATP measured after 24 hrs by CellTiter-Glo assay; assay type: cell-based; settings: 4T1, 24 h
# [10] = Plasma protein binding in mouse assessed as fraction unbound incubated for 6 to 8 hrs by LC-MS/MS analysis; assay type: ADME, cell-free; settings: time 6-8 hrs
# [11] = Clearance in male Wistar rat blood at 0.4 mg/kg, iv by LC-MS/MS analysis
# [12] = Inhibition of dog electron transport chain complex 1 assessed as reduction in cellular ATP measured after 24 hrs by celltiter-glo assay; settings: Canis lupus familiaris
# [13] = Volume of distribution at steady state in Wistar rat plasma at 0.4 mg/kg, iv by LC-MS/MS analysis; assay type: ADME, organism-based; settings: read-out: Vdss
# [14] = Inhibition of mouse electron transport chain complex 1 assessed as reduction in cellular ATP measured after 24 hrs by celltiter-glo assay
# [15] = Half life in Wistar rat plasma at 0.4 mg/kg, iv by LC-MS/MS analysis; assay type: ADME, organism-based
# [16] = AUC in Wistar rat plasma at 0.8 mg/kg, po by LC-MS/MS analysis; assay type: ADME, organism-based; design: dose 0.8 mg/kg; settings: in vivo
# [17] = Oral bioavailability in Wistar rat plasma at 0.8 mg/kg by LC-MS/MS analysis; assay type: ADME, organism-based
# [18] = Inhibition of rat electron transport chain complex 1 assessed as reduction in cellular ATP measured after 24 hrs by celltiter-glo assay
logD [2],SMILES,"IC50 ([1]; Homo sapiens, NCI-H1299, 24 h) [µM]",further results
2.9,c1ccc2oc(-c3csc(C4CCN(Cc5cn6ccccc6n5)CC4)n3)cc2c1,0.34,
3.8,CC(C)(c1nc2ccccc2[nH]1)N1CCC(c2nc(-c3cc4ccccc4o3)cs2)CC1,3,
3.7,Fc1cccc2[nH]c(CN3CCC(c4nc(-c5cc6ccccc6o5)cs4)CC3)nc12,0.325,clearance [3]: 18.3 mL/min/kg; Fh at 1.5 h [4]: 57%
3.4,CCn1c(CN2CCC(c3nc(-c4cc5ccccc5o4)cs3)CC2)nc2ccccc21,> 30,
3,CN(C(=O)CN1CCC(c2nc(-c3cc4ccccc4o3)cs2)CC1)c1ccncc1,0.096,Fh at 1.5 h [4]: 10%
,O=C(CN1CCC(c2nc(-c3cc4ccccc4o3)cs2)CC1)Nc1ccncc1,0.07,
,O=C(CN1CCC(c2nc(-c3cc4ccccc4o3)cs2)CC1)Nc1ccccc1F,3.24,
3.5,Fc1ccc2cc(-c3csc(C4CCN(Cc5nc6ccccc6[nH]5)CC4)n3)oc2c1,0.5,
3,N#Cc1ccc2oc(-c3csc(C4CCN(Cc5nc6ccccc6[nH]5)CC4)n3)cc2c1,2,
3,Cc1ccc2[nH]c(CN3CCC(c4nc(-c5cc6ccccc6o5)cs4)CC3)nc2n1,0.3,
2.5,c1ccc2oc(-c3csc(C4CCN(Cc5cn6cccnc6n5)CC4)n3)cc2c1,0.73,
3.1,c1ccc2oc(-c3csc(C4CCN(Cc5cn6ncccc6n5)CC4)n3)cc2c1,0.3,
,CCc1nccc(NC(=O)CN2CCC(c3nc(-c4cc5ccccc5o4)cs3)CC2)c1Cl,0.102,
,O=C(CN1CCC(c2nc(-c3cc4ccccc4o3)cs2)CC1)Nc1cccc(C(F)(F)F)c1,3.28,
2.6,c1ccc2oc(-c3csc(C4CCN(Cc5ncc[nH]5)CC4)n3)cc2c1,4,
4.6,c1ccc2oc(-c3csc(C4CCN(Cc5nc6ccccc6o5)CC4)n3)cc2c1,1.72,
2.4,c1ccc2[nH]c(CN3CCC(c4nc(-c5cc6ncccc6o5)cs4)CC3)nc2c1,0.77,
3.1,c1ccc2[nH]c(CN3CCC(c4nc(-c5nc6ccccc6s5)cs4)CC3)nc2c1,0.71,
5.6,c1ccc2oc(-c3csc(C4CCN(Cc5nc6ccccc6s5)CC4)n3)cc2c1,1.76,
5.1,Cc1nsc(NC(=O)CN2CCC(c3nc(-c4cc5ccccc5o4)cs3)CC2)c1Cl,0.025,IC50 [5]: 0.049 µM; clearance [3]: 163 mL/min/kg; IC50 [6]: 0.0017 µM; IC50 [7]: 0.0039 µM; IC50 [8]: 0.027 µM; IC50 [9]: 0.013 µM; Fh at 1.5 h [4]: 18%
3.4,N#Cc1ccc2nc(CN3CCC(c4nc(-c5cc6ccccc6o5)cs4)CC3)[nH]c2c1,0.86,

logD [2],SMILES,"IC50 ([1]; Homo sapiens, NCI-H1299, 24 h) [µM]",further results
4.3,Cn1c(CN2CCC(c3nc(-c4cc5ccccc5o4)cs3)CC2)nc2ccccc21,0.7,
4.3,O=C(c1nc2ccccc2[nH]1)N1CCC(c2nc(-c3cc4ccccc4o3)cs2)CC1,3,
2.6,c1ccc2oc(-c3csc(C4CCN(Cc5nc6ncncc6[nH]5)CC4)n3)cc2c1,0.08,
3,c1ccc(-c2csc(C3CCN(Cc4nc5ccccc5[nH]4)CC3)n2)cc1,10,
,c1ccc2oc(-c3csc(C4CCN(Cc5nc6cnccc6[nH]5)CC4)n3)cc2c1,0.038,Fu [10]: 0.59%; clearance [11]: 20 mL/min/kg; IC50 [12]: 0.037 µM; Vd [13]: 3.2 L/kg; IC50 [14]: 0.026 µM; half-life [15]: 3.1 h; AUC [16]: 1 kg·h/L; bioavailability [17]: 80%; Fh at 1.5 h [4]: 63%; IC50 [18]: 0.022 µM
3.7,c1ccc(-c2c[nH]c(CN3CCC(c4nc(-c5cc6ccccc6o5)cs4)CC3)n2)cc1,0.86,
2.6,c1coc(-c2csc(C3CCN(Cc4nc5ccccc5[nH]4)CC3)n2)c1,> 30,
5.7,CC(C)(C(=O)Nc1cccc(F)c1)N1CCC(c2nc(-c3cc4ccccc4o3)cs2)CC1,> 30,Fh at 1.5 h [4]: 55%
3.1,Fc1cnc2nc(CN3CCC(c4nc(-c5cc6ccccc6o5)cs4)CC3)[nH]c2c1,0.3,
,O=C(CN1CCC(c2nc(-c3cc4ccccc4o3)cs2)CC1)Nc1cccc(F)c1,0.42,
2.5,Cn1c(-c2csc(C3CCN(Cc4nc5ccccc5[nH]4)CC3)n2)nc2ccccc21,20,
3.3,c1ccc2oc(-c3csc(C4CCN(c5nnc(-c6ccncc6)o5)CC4)n3)cc2c1,13.4,Fh at 1.5 h [4]: 44%
2.7,c1ccc2oc(-c3csc(C4CCN(Cc5cn6ccncc6n5)CC4)n3)cc2c1,0.39,
,O=C(CN1CCC(c2nc(-c3cc4ccccc4o3)cs2)CC1)Nc1cncs1,0.155,
3,Cc1ccnc2nc(CN3CCC(c4nc(-c5cc6ccccc6o5)cs4)CC3)[nH]c12,0.3,
3.4,c1ccc2oc(-c3csc(C4CCN(Cc5nc6ccccc6[nH]5)CC4)n3)cc2c1,0.2,
,O=C(CN1CCC(c2nc(-c3cc4ccccc4o3)cs2)CC1)Nc1ccccc1,0.882,
5.6,Cc1nsc(NC(=O)C(C)N2CCC(c3nc(-c4cc5ccccc5o4)cs3)CC2)c1Cl (racemic),0.077,clearance [3]: 118 mL/min/kg; Fh at 1.5 h [4]: 61%
3.7,CC(c1nc2ccccc2[nH]1)N1CCC(c2nc(-c3cc4ccccc4o3)cs2)CC1 (racemic),0.4,
4.2,"CCc1nccc(N2CCC(N3CCC(c4nc(-c5cc6ccccc6o5)cs4)CC3)C2=O)c1Cl (single isomer, unassigned; form 1)",,clearance [3]: 45 mL/min/kg; IC50 ([1]; nci-h1299): 0.014 µM; Fh at 1.5 h [4]: 40%
,"CCc1nccc(N2CCC(N3CCC(c4nc(-c5cc6ccccc6o5)cs4)CC3)C2=O)c1Cl (single isomer, unassigned; form 2)",,"IC50 ([1]; nci-h1299): 0.95 µM; Fmax ([4]; hepatocytes, 1.5 h): 43%"
